Results: ChEMBL document CHEMBL3870334, “Synthesis, anticancer, and docking studies of salicyl-hydrazone analogues: A novel series of small potent tropomyosin receptor kinase A inhibitors” (Bioorg Med Chem, 2017)

Columns and labels:
[1] = target: T1, High affinity nerve growth factor receptor (Homo sapiens, UniProt P04629); test: Inhibition of human N- terminal GST-tagged TrkA cytoplasmic domain (436 to 790 residues) expressed in baculovirus infected sf21 cells at 1 uM using biotinylated peptide substrate incubated for 15 mins followed by addition of ATP measured after 30 mins by TR-FRET assay relative to control
Target sequence in this assay (P04629 33-796 limits assumed): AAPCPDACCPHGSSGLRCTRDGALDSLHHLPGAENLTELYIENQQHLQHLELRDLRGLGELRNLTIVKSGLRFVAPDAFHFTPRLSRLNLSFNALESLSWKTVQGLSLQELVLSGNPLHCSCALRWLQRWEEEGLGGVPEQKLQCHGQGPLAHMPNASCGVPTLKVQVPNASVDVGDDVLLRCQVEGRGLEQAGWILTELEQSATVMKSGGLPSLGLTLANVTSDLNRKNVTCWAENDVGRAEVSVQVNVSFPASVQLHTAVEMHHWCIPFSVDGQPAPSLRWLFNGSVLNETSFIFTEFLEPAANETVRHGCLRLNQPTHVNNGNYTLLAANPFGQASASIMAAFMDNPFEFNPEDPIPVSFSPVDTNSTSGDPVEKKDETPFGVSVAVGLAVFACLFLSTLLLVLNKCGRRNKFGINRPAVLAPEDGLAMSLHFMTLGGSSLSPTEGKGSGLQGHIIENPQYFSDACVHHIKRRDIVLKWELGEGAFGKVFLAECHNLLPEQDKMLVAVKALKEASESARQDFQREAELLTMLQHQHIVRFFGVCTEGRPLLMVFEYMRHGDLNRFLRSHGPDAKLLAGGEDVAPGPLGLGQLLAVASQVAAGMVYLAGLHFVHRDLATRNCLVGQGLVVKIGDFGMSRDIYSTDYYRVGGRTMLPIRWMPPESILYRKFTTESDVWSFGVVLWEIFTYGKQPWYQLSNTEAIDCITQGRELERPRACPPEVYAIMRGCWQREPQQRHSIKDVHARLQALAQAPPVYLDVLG

[2] = Cytotoxicity against human MIAPaCa2 cells assessed as reduction in cell proliferation measured after 48 hrs by SRB assay; assay type: functional, cell-based; conditions: MIA PaCa-2, 48 h
Summary of the method: (§1)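 SRB assay of net cell proliferation after continuous 48 h exposure to test compound. Inhibition is expressed as a percentage of non-treated controls. Samples were run in triplicate, and the mean IC50 (concentration giving 50% inhibition of proliferation) was calculated. Doxorubicin served as positive control.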

[3] = Cytotoxicity against human HCT15 cells assessed as reduction in cell proliferation measured after 48 hrs by SRB assay; assay type: functional, cell-based; conditions: HCT-15, 48 h; summary of the method: as §1
[4] = Cytotoxicity against human SK-MEL-2 cells assessed as reduction in cell proliferation measured after 48 hrs by SRB assay; assay type: functional, cell-based; conditions: SK-MEL-2, 48 h; summary of the method: as §1
[5] = Cytotoxicity against human SKOV3 cells assessed as reduction in cell proliferation measured after 48 hrs by SRB assay; assay type: functional, cell-based; conditions: SK-OV-3, 48 h; summary of the method: as §1
[6] = Cytotoxicity against human A549 cells assessed as reduction in cell proliferation measured after 48 hrs by SRB assay; assay type: functional, cell-based; conditions: A549, 48 h; summary of the method: as §1
[7] = target: T1, High affinity nerve growth factor receptor; test: Inhibition of TrkA (unknown origin)
Summary of the method: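 Purified TrkA, biotinylated substrate peptide and inhibitor were preincubated 15 min at 25°C, then 100 µM ATP was added. After 30 min, Eu-cryptate anti-phosphotyrosine antibody (1 µM) and streptavidin-XL665 (125 nM) were added for 1 h. HTRF read at 320 nm excitation, 620/665 nm emission ratio. IC50 from % inhibition across 12 serial dilutions (0.03~10000 nM).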
Target sequence in this assay (P04629 whole entry, the tested form may be a part): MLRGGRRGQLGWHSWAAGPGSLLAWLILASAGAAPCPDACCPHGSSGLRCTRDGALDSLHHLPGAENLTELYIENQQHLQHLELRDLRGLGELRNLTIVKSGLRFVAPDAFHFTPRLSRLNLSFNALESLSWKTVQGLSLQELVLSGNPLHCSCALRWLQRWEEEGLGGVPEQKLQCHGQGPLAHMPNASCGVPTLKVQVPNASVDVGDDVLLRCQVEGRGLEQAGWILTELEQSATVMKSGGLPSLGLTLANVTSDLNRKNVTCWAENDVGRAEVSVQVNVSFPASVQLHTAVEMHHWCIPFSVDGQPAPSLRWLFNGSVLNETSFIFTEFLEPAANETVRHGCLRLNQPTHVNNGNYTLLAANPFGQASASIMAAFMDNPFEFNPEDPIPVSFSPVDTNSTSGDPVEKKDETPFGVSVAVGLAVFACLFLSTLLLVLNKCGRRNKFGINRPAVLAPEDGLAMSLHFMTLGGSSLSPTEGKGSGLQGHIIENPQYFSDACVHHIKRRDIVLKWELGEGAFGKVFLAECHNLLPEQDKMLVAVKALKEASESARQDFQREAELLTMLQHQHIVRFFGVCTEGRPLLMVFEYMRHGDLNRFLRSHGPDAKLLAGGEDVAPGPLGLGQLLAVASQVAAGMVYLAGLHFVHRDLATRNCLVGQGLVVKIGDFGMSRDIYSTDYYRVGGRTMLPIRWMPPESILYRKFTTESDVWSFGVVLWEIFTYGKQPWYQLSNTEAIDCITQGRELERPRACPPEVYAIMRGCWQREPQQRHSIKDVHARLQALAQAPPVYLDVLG

[8] = target: T1, High affinity nerve growth factor receptor; test: Inhibition of human N- terminal GST-tagged TrkA cytoplasmic domain (436 to 790 residues) expressed in baculovirus infected sf21 cells using biotinylated peptide substrate incubated for 15 mins followed by addition of ATP measured after 30 mins by TR-FRET assay
Target sequence in this assay (P04629 whole entry, the tested form may be a part): as above

[9] = target: T1, High affinity nerve growth factor receptor; test: Inhibition of human TrkA expressed in human U2OS cells assessed as inhibition of NGF-induced response measured after 1 hr by beta-galactosidase assay; assay type: cell-based
Target sequence in this assay (P04629 whole entry, the tested form may be a part): as above

[10] = target: T1, High affinity nerve growth factor receptor; test: Inhibition of TrkA (unknown origin) by ELISA
Target sequence in this assay (P04629 whole entry, the tested form may be a part): as above

Row | Structure (SMILES) | inhibition [1] [%] | IC50 [2] [µM] | IC50 [3] [µM] | IC50 [4] [µM] | IC50 [5] [µM] | IC50 [6] [µM] | IC50 [7] [nM] | IC50 [8] [nM] | IC50 [9] [nM] | IC50 [10] [nM]
1 | O=C(N/N=C/c1ccc(Cl)cc1)c1ccccc1O | 6.92 | 7.19 | 20.9 | 14.3 | 9.83 | 22.2 |  |  |  | 
2 | Oc1ccc(Nc2nc(-c3ccccc3O)nc3ccccc23)cc1 |  |  |  |  |  |  | 303 |  |  | 
3 | O=C(N/N=C/c1ccc(O)cc1O)c1ccccc1O | 92.4 | 0.48 | 0.89 | 1.43 | 0.87 | 2.46 |  | 232 |  | 
4 | Cc1ccc(/C=N/NC(=O)c2ccccc2O)cc1 | 3.7 | 4.45 | 26.9 | 13.1 | 9.81 | 6.74 |  |  |  | 
5 | COc1cccc2c1C(=O)c1c(O)c3c(c(O)c1C2=O)C[C@@](O)(C(=O)CO)C[C@@H]3O[C@H]1C[C@H](N)[C@H](O)[C@H](C)O1 [DOXORUBICIN] |  | 0.049 | 0.872 | 0.001 | 0.074 | 0.021 |  |  |  | 
6 | Nc1ccc(Cc2cccc(NC(=O)N3CCN(c4ccccc4)C3=O)c2)cn1 |  |  |  |  |  |  | 20 |  |  | 
7 | O=C(N/N=C/c1ccccc1)c1ccccc1O |  | 2.46 | 21.3 | 9.77 | 5.94 | 2.78 |  |  |  | 
8 | COc1ccc(/C=N/NC(=O)c2ccccc2O)cc1 |  | 8.64 | 28.1 | 15.2 | 14.4 | 12.9 |  |  |  | 
9 | CN(C)c1ccc(/C=N/NC(=O)c2ccccc2O)cc1 |  | 20.7 | 38.4 | 19.3 | 18.5 | 21.5 |  |  |  | 
10 | O=C(N/N=C/c1ccccc1[N+](=O)[O-])c1ccccc1O |  | 14 | 34.6 | 19.4 | 19.6 | 23.2 |  |  |  | 
11 | CCc1ncc(C(=O)C2CC([C@@H](C)CO)c3ncncc32)cc1NC(=O)Cc1ccc(C(F)(F)F)cc1 (some centres not stated) |  |  |  |  |  |  |  |  | 13 | 
12 | CC1(C)C[C@H](c2cc(F)ccc2F)N(c2ccn3ncc(NC(=O)c4cnccn4)c3n2)C1 |  |  |  |  |  |  |  |  |  | 2
13 | Cn1cc(/C=C2\C(=O)Nc3cccnc32)c2ccccc21 | > 99 |  |  |  |  |  |  |  |  | 
14 | O=C(N/N=C/c1ccc([N+](=O)[O-])cc1)c1ccccc1O |  | 6.73 | 22.7 | 9.34 | 8.8 | 8.72 |  |  |  | 
15 | COc1ccccc1/C=C/C(=O)Nc1nc(N)n(-c2ccccc2)n1 |  |  |  |  |  |  | 27 |  |  | 
16 | COc1ccc(/C=N/NC(=O)c2ccccc2O)c(OC)c1 | 7.61 | 11.3 | 25.7 | 19.6 | 14.5 | 31.3 |  |  |  | 
17 | O=C(N/N=C/c1ccc(O)c(O)c1)c1ccccc1O | 92.9 | 4.74 | 10 | 8.86 | 9.14 | 3.15 |  | 2540 |  | 
18 | COc1ncc(C(=O)C2CC(C(C)C)c3ncncc32)cc1NC(=O)Nc1cc(Cl)cc(Cl)c1 (configuration not stated) |  |  |  |  |  |  |  |  | 48 | 
19 | O=C(N/N=C/c1ccc(O)c(O)c1O)c1ccccc1O | 90.9 | 2.21 | 3.71 | 1.84 | 1.96 | 7.16 |  | 380 |  | 
20 | O=C(N/N=C/c1ccc(O)cc1)c1ccccc1O | 20.6 | 1.18 | 8.6 | 5.46 | 9.1 | 2.86 |  |  |  | 
